Data as given in ChEMBL document CHEMBL1143895, “Core-modified porphyrins. Part 6: Effects of lipophilicity and core structures on physicochemical and biological properties in vitro” (Bioorg Med Chem, 2008).

Experiments:
R3230AC [1] = experiment: Cytotoxicity in rat R3230AC cells irradiated with 10.8J/cm^2 of water filtered halogen light after 24 hrs by MTT assay; format: functional, cell-based; conditions: light or radiation study
How it was run: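 R3230AC rodent mammary adenocarcinoma cells in α-MEM with 10% bovine growth serum, seeded 1.0–1.5×10^4 cells/well and grown 24 h at 37 °C, 5% CO2. Porphyrin in complete medium for 24 h, rinsed with saline, then irradiated 1 h in clear serum-free medium with water-filtered halogen light (400–850 nm, 3 mW/cm², 10.8 J/cm²). Given complete medium, 24 h dark, then MTT vs light-only controls. IC50 from Hill fit; ≥3 experiments in duplicate.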

R3230AC [2] = experiment: Drug uptake in rat R3230AC assessed as intracellular accumulation per cell at 10 uM after 24 hrs; format: ADME, cell-based
How it was run: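 R3230AC cells seeded 2.0–3.0×10^4/well and grown 24 h. Porphyrin from a 2 mM DMSO stock, diluted in complete medium to 10 μM final, 24 h at 37 °C. Monolayer rinsed twice with 0.9% NaCl and lysed in DMSO. Porphyrin fluorescence read and converted through a DMSO standard curve to fmol/cell. Mean with SEM.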

[3] = Lipophilicity, log D at pH 7.4; format: physicochemical; conditions: buffer
How it was run: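 Shake-flask method: porphyrin dissolved in equal volumes of n-octanol and pH 7.4 phosphate buffer, sonicated 30 min, left to settle 4 h. Each phase measured by UV-vis absorbance and reported as log D7.4.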

R3230AC [4] = experiment: Cytotoxicity in rat R3230AC cells under dark condition upto 10 uM after 24 hrs by MTT assay; format: functional, cell-based
How it was run: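 Dark toxicity in R3230AC cells, seeded 1.0–1.5×10^4 cells/well and grown 24 h at 37 °C, 5% CO2. Porphyrin up to 10 μM in complete medium for 24 h, rinsed with saline. Cells held 1 h in the dark in clear serum-free medium, then 24 h in complete medium before MTT, read as percent of untreated dark controls.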

[5] = Singlet oxygen generation assessed as DPBF oxidation at 1 uM; format: functional
How it was run: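 DPBF consumption by singlet oxygen from the irradiated porphyrin, with stirring under 3 mW/cm² light. UV absorbance of DPBF read every 2 min up to 10 min, expressed as percent DPBF oxidized.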

Structure (SMILES) | Drug uptake (R3230AC [2]) [fmol] | logD [3] | IC50 (R3230AC [1]) [nM] | Activity (R3230AC [4]) | Activity [5] [%]
O=C(O)COc1ccc(-c2c3nc(c(-c4ccccc4)c4ccc(s4)c(-c4ccccc4)c4nc(c(-c5ccc(OCC(=O)O)cc5)c5ccc2s5)C=C4)C=C3)cc1 | 0.59 | 0.1 | 130 | Not toxic | 68
O=C(O)COc1ccc(-c2c3nc(c(-c4ccccc4)c4ccc(s4)c(-c4ccccc4)c4nc(c(-c5ccccc5)c5ccc2s5)C=C4)C=C3)cc1 | 0.31 | 1.6 | 260 | Not toxic | 78
O[C@@H]1c2nc(c(-c3ccccc3)c3ccc(s3)c(-c3ccccc3)c3nc(c(-c4ccccc4)c4ccc(s4)c2-c2ccccc2)C=C3)[C@@H]1O | 4.5 | > 2 | 180 | Not toxic | 78
O=C(O)COc1ccc(-c2c3nc(c(-c4ccccc4)c4ccc(s4)c(-c4ccccc4)c4nc(c(-c5ccc(OCC(=O)O)cc5)c5ccc2s5)[C@H](O)[C@@H]4O)C=C3)cc1 | 0.11 | -0.5 | 2570 | Not toxic | 62
O=C(O)COc1c(OCC(=O)O)c2cc3nc(c(-c4ccccc4)c4ccc([nH]4)c(-c4ccccc4)c4nc(cc1s2)C=C4)C=C3 [THIAPORPHYRIN] | 0.16 | 0.8 | 2280 | Not toxic | 48

More lines, main results first:

Drug uptake (R3230AC [2]) [fmol] | logD [3] | Structure (SMILES) | IC50 (R3230AC [1]) [nM] | Activity (R3230AC [4]) | Activity [5] [%]
0.46 | > 2 | CC(C)(C)c1ccc(-c2c3nc(c(-c4ccc(OCC(=O)O)cc4)c4ccc(s4)c(-c4ccccc4)c4nc(c(-c5ccccc5)c5ccc2s5)C=C4)C=C3)cc1 | 590 | Not toxic | 75
0.33 | 1.8 | O=C(O)COc1ccc(-c2c3nc(c(-c4ccc(F)cc4)c4ccc(s4)c(-c4ccc(F)cc4)c4nc(c(-c5ccc(F)cc5)c5ccc2s5)C=C4)C=C3)cc1 | 380 | Not toxic | 75
0.3 | 0.8 | O=S(=O)([O-])c1ccc(-c2c3nc(c(-c4ccc(F)cc4)c4ccc(s4)c(-c4ccc(F)cc4)c4nc(c(-c5ccc(F)cc5)c5ccc2s5)C=C4)C=C3)cc1.[Na+] | 770 | Not toxic | 64
